Measured values: ChEMBL document CHEMBL1148376, “Synthesis, monoamine transporter binding properties, and behavioral pharmacology of a series of 3beta-(substituted phenyl)-2beta-(3'-substituted isoxazol-5-yl)tropanes” (J Med Chem, 2004)
Values joined by “and” are separate entries in the source; they are usually repeats but may differ in a detail not shown here. Identical values can stand only once. Active and inactive are the calls of the source. No cut-off for these calls is given here.

Tests used:
[1] = target: Sodium-dependent dopamine transporter (Rattus norvegicus, UniProt P23977); assay: Inhibitory concentration required to inhibit dopamine transporter DAT was determined by using [3H]WIN-35428 radioligand
How it was run: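 Competition binding at the DAT with 0.5 nM [3H]WIN35,428 (final concentration). Other procedures follow earlier published methods.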

Mus musculus [2] = assay: Percent change in locomotor activity in mice at 3 mg/kg i.p. in 1 h.; format: functional; settings: route intraperitoneal
How it was run: (§1)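 Mice habituated 1/2 h to photocell activity chambers, then injected ip with compound homogenized in 0.5% methyl cellulose (10 mL/kg); vehicle controls; N = 5 or 6 per dose. Photobeam interruptions recorded in 10-min bins for 4 h, grouped into 1-h bins; one-way ANOVA with Newman-Keuls post hoc test (p < 0.05).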

Mus musculus [3] = assay: Percent change in locomotor activity in mice at 3 mg/kg i.p. in 2 h.; format: functional; settings: route intraperitoneal; how it was run: as §1
Mus musculus [4] = assay: Percent change in locomotor activity in mice at 3 mg/kg i.p. in 3 h.; format: functional; settings: route intraperitoneal; how it was run: as §1
Mus musculus [5] = assay: Percent change in locomotor activity in mice at 3 mg/kg i.p. in 4 h.; format: functional; settings: route intraperitoneal; how it was run: as §1
Mus musculus [6] = assay: Percent change from vehicle in locomotor activity in mice at 30 mg/kg (ip) in 1 h; format: functional
Mus musculus [7] = assay: Percent change from vehicle in locomotor activity in mice at 30 mg/kg (ip) in 2 h; format: functional
Mus musculus [8] = assay: Percent change from vehicle in locomotor activity in mice at 30 mg/kg (ip) in 3 h; format: functional
Mus musculus [9] = assay: Percent change from vehicle in locomotor activity in mice at 30 mg/kg (ip) in 4 h; format: functional
Mus musculus [10] = assay: Percent change from vehicle in locomotor activity in mice at 10 mg/kg (ip) in 1 h; format: functional
Mus musculus [11] = assay: Percent change from vehicle in locomotor activity in mice at 10 mg/kg (ip) in 2 h; format: functional
Mus musculus [12] = assay: Percent change from vehicle in locomotor activity in mice at 10 mg/kg (ip) in 3 h; format: functional
Mus musculus [13] = assay: Percent change from vehicle in locomotor activity in mice at 10 mg/kg (ip) in 4 h; format: functional
Mus musculus [14] = organism: Mus musculus; assay: Effective dose for locomotor activity in mice in the peak hour.; format: functional
Mus musculus [15] = organism: Mus musculus; assay: Hour 1 ratio to cocaine was determined for locomotor activity in mice; format: functional
[16] = target: T1, Norepinephrine transporter (Rattus norvegicus, UniProt Q9WTR4); assay: Binding affinity towards norepinephrine transporter was determined using [3H]nisoxetine radioligand.
How it was run: (§2)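 Competition binding at the NET with 0.5 nM [3H]nisoxetine (final concentration). Other procedures follow earlier published methods.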

[17] = target: T1, Norepinephrine transporter; assay: Inhibition of norepinephrine transporter (NET) determined using [3H]nisoxetine radioligand.; how it was run: as §2
Rattus norvegicus [18] = assay: Drug discrimination effect of compound in rats, expressed as percent of rats choosing the cocaine lever at dose 17 mg/kg (ip); format: functional
Rattus norvegicus [19] = assay: Drug discrimination effect of compound in rats, expressed as percent of rats choosing the cocaine lever at dose 30 mg/kg (ip); format: functional
Rattus norvegicus [20] = assay: Drug discrimination effect of compound in rats, expressed as percent of rats choosing the cocaine lever at dose 5.6 mg/kg (ip); format: functional
Rattus norvegicus [21] = assay: Effective dose for drug discrimination effect in rat (ip); format: functional
How it was run: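 Cocaine-trained rat drug discrimination, FR10, 10-min sessions. Compound in 0.5% methyl cellulose given ip 15 min before session, usually to 7-8 rats per dose. Doses were raised from ≤20% to ≥80% cocaine-lever choice, capped at 30 mg/kg, >50% loss of pressing, or side effects.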

[22] = target: T2, Sodium-dependent serotonin transporter (Rattus norvegicus, UniProt P31652); assay: Binding affinity towards serotonin transporter 5-HTT was determined using [3H]paroxetine radioligand.
How it was run: (§3)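 Competition binding at the 5-HTT with 0.2 nM [3H]paroxetine (final concentration). Other procedures follow earlier published methods.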

[23] = target: T2, Sodium-dependent serotonin transporter; assay: Inhibitory concentration required to inhibit serotonin transporter 5-HTT was determined by using [3H]paroxetine radioligand; how it was run: as §3
Mus musculus [24] = assay: Percent change from vehicle in locomotor activity in mice at 0.3 mg/kg (ip) in 1 h; format: functional
Mus musculus [25] = assay: Percent change from vehicle in locomotor activity in mice at 0.3 mg/kg (ip) in 2 h; format: functional
Mus musculus [26] = assay: Percent change from vehicle in locomotor activity in mice at 0.3 mg/kg (ip) in 3 h; format: functional
Mus musculus [27] = assay: Percent change from vehicle in locomotor activity in mice at 0.3 mg/kg (ip) in 4 h; format: functional
Mus musculus [28] = assay: Percent change in locomotor activity in mice at 1 mg/kg i.p. in 1 h.; format: functional; settings: route intraperitoneal
Mus musculus [29] = assay: Percent change in locomotor activity in mice at 1 mg/kg i.p. in 2 h.; format: functional; settings: route intraperitoneal; how it was run: as §1
Mus musculus [30] = assay: Percent change locomotor activity in mice at 1 mg/kg i.p. in 3 h.; format: functional; settings: route intraperitoneal; how it was run: as §1
Mus musculus [31] = assay: Percent change in locomotor activity in mice at 1 mg/kg i.p. in 4 h.; format: functional; settings: route intraperitoneal; how it was run: as §1
Rattus norvegicus [32] = assay: Drug discrimination effect of compound in rats, expressed as percent of rats choosing the cocaine lever at dose 0.1 mg/kg (ip); format: functional
Rattus norvegicus [33] = assay: Drug discrimination effect of compound in rats, expressed as percent of rats choosing the cocaine lever at dose 0.17 mg/kg (ip); format: functional
Rattus norvegicus [34] = assay: Drug discrimination effect of compound in rats, expressed as percent of rats choosing the cocaine lever at dose 0.3 mg/kg (ip); format: functional
Rattus norvegicus [35] = assay: Drug discrimination effect of compound in rats, expressed as percent of rats choosing the cocaine lever at dose 1 mg/kg (ip); format: functional
Rattus norvegicus [36] = assay: Drug discrimination effect of compound in rats, expressed as percent of rats choosing the cocaine lever at dose 0.56 mg/kg (ip); format: functional
Mus musculus [37] = organism: Mus musculus; assay: Effective dose was evaluated for locomotor activity in mice in the peak hour; No stimulation; format: functional, organism-based
Rattus norvegicus [38] = assay: Drug discrimination effect of compound in rats, expressed as percent of rats choosing the cocaine lever at dose 10 mg/kg (ip); format: functional
Rattus norvegicus [39] = assay: Drug discrimination effect of compound in rats, expressed as percent of rats choosing the cocaine lever at dose 3 mg/kg (ip); format: functional

T2 sequence (P31652 whole entry): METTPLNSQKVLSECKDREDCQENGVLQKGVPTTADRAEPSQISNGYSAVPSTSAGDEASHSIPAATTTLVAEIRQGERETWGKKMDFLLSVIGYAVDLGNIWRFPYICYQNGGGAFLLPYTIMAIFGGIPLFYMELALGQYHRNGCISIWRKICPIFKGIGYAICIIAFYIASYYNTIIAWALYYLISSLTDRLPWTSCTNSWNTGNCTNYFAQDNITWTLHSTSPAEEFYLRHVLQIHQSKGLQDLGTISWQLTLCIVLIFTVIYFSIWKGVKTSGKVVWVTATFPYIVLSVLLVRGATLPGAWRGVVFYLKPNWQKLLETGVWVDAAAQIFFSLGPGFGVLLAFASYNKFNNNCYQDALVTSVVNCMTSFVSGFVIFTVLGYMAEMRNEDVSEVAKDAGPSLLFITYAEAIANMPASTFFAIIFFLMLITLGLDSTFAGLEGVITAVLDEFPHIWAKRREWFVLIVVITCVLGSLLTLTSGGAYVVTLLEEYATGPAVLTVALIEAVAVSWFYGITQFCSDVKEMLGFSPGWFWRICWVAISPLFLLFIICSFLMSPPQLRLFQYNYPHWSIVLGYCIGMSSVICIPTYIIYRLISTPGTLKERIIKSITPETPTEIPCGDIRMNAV
Sequence of Sodium-dependent dopamine transporter (P23977 whole entry): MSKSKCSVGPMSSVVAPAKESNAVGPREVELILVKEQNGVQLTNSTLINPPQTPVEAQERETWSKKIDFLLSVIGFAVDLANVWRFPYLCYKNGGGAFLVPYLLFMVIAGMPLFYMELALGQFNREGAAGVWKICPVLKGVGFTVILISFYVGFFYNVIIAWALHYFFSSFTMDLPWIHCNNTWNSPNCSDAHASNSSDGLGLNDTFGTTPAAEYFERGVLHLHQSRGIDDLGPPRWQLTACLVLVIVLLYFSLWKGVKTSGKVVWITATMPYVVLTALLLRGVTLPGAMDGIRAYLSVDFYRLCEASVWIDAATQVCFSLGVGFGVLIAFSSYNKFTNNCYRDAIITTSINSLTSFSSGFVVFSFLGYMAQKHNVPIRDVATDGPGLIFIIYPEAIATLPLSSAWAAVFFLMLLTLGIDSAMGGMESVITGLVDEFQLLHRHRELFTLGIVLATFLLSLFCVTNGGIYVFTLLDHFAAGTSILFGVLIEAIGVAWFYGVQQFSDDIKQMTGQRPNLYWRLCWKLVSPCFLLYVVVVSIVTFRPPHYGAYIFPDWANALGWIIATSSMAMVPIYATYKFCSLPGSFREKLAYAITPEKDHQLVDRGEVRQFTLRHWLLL
T1 sequence (Q9WTR4 whole entry): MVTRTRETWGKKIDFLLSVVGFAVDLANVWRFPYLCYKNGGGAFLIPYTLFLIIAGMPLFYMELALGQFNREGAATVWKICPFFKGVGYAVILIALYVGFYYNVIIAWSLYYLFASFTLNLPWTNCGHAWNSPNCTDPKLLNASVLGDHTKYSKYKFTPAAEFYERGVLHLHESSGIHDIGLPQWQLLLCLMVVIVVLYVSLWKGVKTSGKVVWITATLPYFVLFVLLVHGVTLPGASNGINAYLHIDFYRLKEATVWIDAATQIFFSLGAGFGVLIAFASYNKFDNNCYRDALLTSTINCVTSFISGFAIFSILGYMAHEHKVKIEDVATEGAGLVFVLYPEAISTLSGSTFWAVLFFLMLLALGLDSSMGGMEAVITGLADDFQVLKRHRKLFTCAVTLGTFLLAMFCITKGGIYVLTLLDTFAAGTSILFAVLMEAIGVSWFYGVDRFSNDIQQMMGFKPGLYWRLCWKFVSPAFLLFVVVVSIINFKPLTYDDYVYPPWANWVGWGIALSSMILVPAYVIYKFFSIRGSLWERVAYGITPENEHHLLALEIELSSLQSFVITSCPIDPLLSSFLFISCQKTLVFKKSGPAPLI

Structure (SMILES)	IC50 [1]	Change (Mus musculus [2])	Change (Mus musculus [3])	Change (Mus musculus [4])	Change (Mus musculus [5])	Change (Mus musculus [6])	Change (Mus musculus [7])	ED50 (Mus musculus [14])	Ki [16]	IC50 [17]	ED50 (Rattus norvegicus [21])	Ki [22]	IC50 [23]	Change (Mus musculus [24])	Change (Mus musculus [25])	Change (Mus musculus [26])	Change (Mus musculus [27])	Change (Mus musculus [28])	Change (Mus musculus [30])	Drug discrimination effect (Rattus norvegicus [35])	also measured
COc1ccc(-c2cc(C3C(c4ccc(C)cc4)CC4CCC3N4C)on2)cc1 (configuration not stated)	3.93 nM	73%	32%	27%	30%	290%	235%	12.8 mg/kg	455 nM	756 nM	11 mg/kg	366 nM	4030 nM	–	–	–	–	–	–	–	Change (Mus musculus [8]): 430%; Change (Mus musculus [9]): 483%; Change (Mus musculus [10]): 187%; Change (Mus musculus [11]): 115%; Change (Mus musculus [12]): 65%; Change (Mus musculus [13]): 34%; Ratio (Mus musculus [15]): 0.6; Drug discrimination effect (Rattus norvegicus [18]): 43%; Drug discrimination effect (Rattus norvegicus [19]): 83%; Drug discrimination effect (Rattus norvegicus [20]): 0%
CN1C2CCC1C(c1ccno1)C(c1ccc(Cl)cc1)C2 (configuration not stated)	0.77 nM	486%	137%	-40%	-71%	–	–	1.2 mg/kg	52 nM	87 nM	0.41 mg/kg	8.2 nM	91 nM	57%	86%	70%	-20%	186%	345%	100%	Change (Mus musculus [29]): 284%; Change (Mus musculus [31]): 182%; Ratio (Mus musculus [15]): 1.1; Drug discrimination effect (Rattus norvegicus [32]): 13%; Drug discrimination effect (Rattus norvegicus [33]): 29%; Drug discrimination effect (Rattus norvegicus [34]): 63%; Drug discrimination effect (Rattus norvegicus [36]): 25%
Cc1ccc(C2CC3CCC(C2c2cc(-c4ccc(Cl)cc4)no2)N3C)cc1 (configuration not stated)	8.74 nM	30%	39%	7%	-1%	-26%	38%	–	3990 nM	6980 nM	–	–	> 100000 nM	-35%	-20%	-58%	45%	5%	33%	0%	Change (Mus musculus [8]): 79%; Change (Mus musculus [9]): 52%; Change (Mus musculus [31]; 1 mg/kg): 24% and 27%; Change (Mus musculus [10]): -1%; Change (Mus musculus [11]): -3%; Change (Mus musculus [12]): -45%; Change (Mus musculus [13]): -20%; ED50 (Mus musculus [37]): inactive; Drug discrimination effect (Rattus norvegicus [38]): 0%; Drug discrimination effect (Rattus norvegicus [39]): 13%; Drug discrimination effect (Rattus norvegicus [19]): 0%
Cc1ccc(C2CC3CCC(C2c2ccno2)N3C)cc1 (configuration not stated)	1.37 nM	698%	666%	571%	125%	–	–	1 mg/kg	–	–	0.19 mg/kg	38 nM	414 nM	-13%	-12%	136%	-28%	319%	48%	100%	Change (Mus musculus [29]): 214%; Change (Mus musculus [31]): -32%; Drug discrimination effect (Rattus norvegicus [32]): 0%; Drug discrimination effect (Rattus norvegicus [33]): 43%; Drug discrimination effect (Rattus norvegicus [34]): 83%
